An excerpt weighted towards active compounds, which were near 5.8% of everything screened.
IDH1 R132H inh – inhibitors of human IDH1 R132H | O75874 | IDH1 R132H reductase, diaphorase/resazurin fluorescence, 60 min | inhibition, % at 10 µM | 70,000 compounds, 0.18% hits | AID 624101; in the data active = inhibition above about 34%; inconclusive = no clear call, values can overlap the other calls; inactive = below about 11%
Target sequence (O75874 whole entry R132H): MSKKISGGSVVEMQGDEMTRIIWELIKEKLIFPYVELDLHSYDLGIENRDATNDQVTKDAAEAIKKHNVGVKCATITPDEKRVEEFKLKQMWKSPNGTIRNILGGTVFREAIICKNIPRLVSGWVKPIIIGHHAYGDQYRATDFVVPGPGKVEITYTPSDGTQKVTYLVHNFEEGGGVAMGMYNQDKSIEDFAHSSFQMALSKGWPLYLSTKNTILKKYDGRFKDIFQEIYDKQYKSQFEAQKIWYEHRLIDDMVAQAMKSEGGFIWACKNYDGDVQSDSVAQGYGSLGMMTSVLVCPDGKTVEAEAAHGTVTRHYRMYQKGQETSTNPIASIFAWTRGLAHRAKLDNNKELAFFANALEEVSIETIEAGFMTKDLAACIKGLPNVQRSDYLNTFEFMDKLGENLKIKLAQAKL
KDM4C inh – blocks human GASC-1 (KDM4C) demethylase activity; Q9H3R0; GST-KDM4C 2-372, H3K9me3 peptide, LANCE TR-FRET; inhibition, % at 12.5 µM; 96,000 compounds, 0.15% hits; AID 720574;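 active = mean replicate inhibition above about 25%, with at least 55% of replicates also reaching it, limit read from the data, passing the limit was not always enough; inconclusive = only one of those two conditions met; inactive = neither condition met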
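Test system – GST-tagged GASC-1 (JMJD2C) catalytic fragment, aa 2-372 · Medium – HEPES buffer, pH 7.5, plus ascorbate · Reagent – H3K9me3 peptide with Fe(II)/2OG · Compound – one test concentration per compound · Timing – 30 min reaction, 60 min detection, RT · Technique – TR-FRET with Eu antibody and ULight streptavidin, EDTA stop · Read-out basis – inhibition from TR-FRET ratio decrease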
T cruzi growth-1 – blocks T. cruzi growth in NIH3T3 culture. inhibition, % at 8.34 µM. 77,000 compounds, 5.9% hits. T. cruzi beta-gal in NIH3T3, GalScreen luminescence, 90 h;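 active = mean inhibition above about 93%, with at least 55% of replicates each passing it, limit read from the data, passing the limit was not always enough; inconclusive = only one of those two conditions holds; inactive = neither condition holds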
Pf Dd2 inh – P. falciparum Dd2 growth inhibition | SYBR Green, 72 h; active compounds read low | activity change, % at 10 µM | 94,000 compounds, 2.3% hits | AID 1159554; in the data active = activity change below about -80%; inconclusive = no clear call, values can overlap the other calls
T cruzi growth-2 – inhibitors of T. cruzi proliferation | T. cruzi beta-gal in NIH3T3, GalScreen luminescence, 90 h | shares compounds with T cruzi growth-1 | inhibition, % at 8.35 µM | 5,600 compounds, 72% hits | AID 651739;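 active = mean replicate inhibition above about 95% and at least 55% of replicates individually reaching it, limit read from the data; inconclusive = only one of the two criteria is met; inactive = neither criterion is met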
T cruzi growth-3 – Trypanosoma cruzi proliferation inhibition | inhibition, % at 2.09 µM | T. cruzi beta-gal in NIH3T3, GalScreen luminescence, 90 h | 5,600 compounds, 21% hits | shares compounds with T cruzi growth-1;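 active = mean inhibition above about 95%, with at least 55% of replicates also reaching it, limit read from the data; inconclusive = meets just one of the two conditions; inactive = meets neither condition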
NIH3T3 tox – NIH/3T3 (mouse) viability loss; shares compounds with T cruzi growth-1; NIH/3T3 viability, CellTiter-Glo ATP luminescence, 90 h; cytotoxicity (signal decrease), % at 8.35 µM; 5,600 compounds, 14% hits; AID 651742;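 active = mean signal decrease across replicates above about 35% based on untreated-well scatter, with enough replicates individually passing, limit read from the data; inconclusive = no rule stated though some were filed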
3T3 cytotox 2 – cytotoxicity in mouse NIH/3T3 fibroblasts; shares compounds with T cruzi growth-1; NIH/3T3 viability, CellTiter-Glo ATP luminescence, 90 h; inhibition, % at 24.9 µM; 5,600 compounds, 56% hits; AID 651744;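 active = mean loss of cell viability signal at or above a set limit, and enough replicates individually reaching it; inconclusive = meets only the mean limit or only the replicate share; inactive = meets neither condition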
Numbers stand for hits; 0 = inactive; ? = inconclusive; - = not tested or not shown.

SMILES	IDH1 R132H inh	KDM4C inh	T cruzi growth-1	Pf Dd2 inh	T cruzi growth-2	T cruzi growth-3	NIH3T3 tox	3T3 cytotox 2
CC(=O)N(C)C[C@H]1Oc2cc(C#CC3CCCCC3)ccc2S(=O)(=O)N([C@H](C)CO)C[C@@H]1C	0	0	?	0	103	0	42	?
CC(C)CC#Cc1ccc2c(c1)O[C@H](CN(C)S(=O)(=O)c1cccc(F)c1)[C@H](C)CN([C@H](C)CO)S2(=O)=O	0	0	112.1	0	99.7	115.6	0	98.4
O=C(O)c1ccc2c(c1)C1C3CCC(C3)C1C(c1ccccc1)N2 (stereo unspecified)	0	-	-	-	-	-	-	-
C[C@@H]1CCCCO[C@@H](CN(C)S(=O)(=O)c2ccc(Cl)cc2)[C@@H](C)CN([C@@H](C)CO)C(=O)c2cc(NC(=O)Nc3ccc4c(c3)OCO4)ccc2O1	-	0	96.6	-88.4	104.6	0	0	0
C[C@H](CO)N1C[C@H](C)[C@@H](CN(C)Cc2ccc(Cl)c(Cl)c2)Oc2ccc(NS(=O)(=O)c3ccc(Cl)cc3)cc2CC1=O	0	0	0	0	-	-	-	-
C[C@@H]1CN([C@H](C)CO)C(=O)Cc2cc(NC(=O)CCN3CCOCC3)ccc2O[C@H]1CN(C)C(=O)Nc1ccc(F)cc1	0	0	99	0	0	0	0	0
CC(C)CC#Cc1ccc2c(c1)O[C@H](CN(C)S(=O)(=O)c1cccc(F)c1)[C@H](C)CN([C@@H](C)CO)S2(=O)=O	0	0	117.6	0	0	100.4	0	60.5
CC1(C)CC[C@]2(C(=O)O)CC[C@]3(C)C(=CCC4[C@@]5(C)CC[C@H](O[C@@H]6O[C@H](C(=O)O)[C@@H](O[C@@H]7OC[C@@H](O)[C@H](O)[C@H]7O)[C@H](O)[C@H]6O)C(C)(C)C5CC[C@]43C)C2C1 (stereo partly specified)	0	-	-	-	-	-	-	-
COc1ccc(S(=O)(=O)Nc2ccc3c(c2)C(=O)N([C@@H](C)CO)C[C@H](C)[C@@H](CN(C)S(=O)(=O)c2ccc(OC)cc2)OCCCC[C@@H](C)O3)cc1	0	0	?	0	110.9	0	0	0
C[C@H](CO)N1C[C@H](C)[C@H](CN(C)Cc2ccc(-c3ccccc3)cc2)Oc2ccc(NC(=O)Nc3ccc4c(c3)OCO4)cc2CC1=O	0	0	0	0	-	-	-	-
CCc1c(C)sc(NC(=S)Nc2cc(OC)c(Cl)cc2OC)c1C(=O)OC	0	-	-	-	-	-	-	-
Cc1cc(OCC(=O)Nc2ncn[nH]2)c(C)cc1Br	0	-	-	-	-	-	-	-
COc1ccccc1Nc1ncnc2c1cnn2Cc1ccccc1	0	-	-	-	-	-	-	-
CN(C)C(=O)c1cccc(-c2ccc([C@H]3[C@@H](CO)N4CCCCN(C(=O)C5CCCC5)C[C@H]34)cc2)c1	-	-	103	0	98	0	0	0
C[C@H](CO)N1C[C@H](C)[C@H](CN(C)C(=O)Cc2ccncc2)Oc2cc(C#Cc3ccccc3F)ccc2S1(=O)=O	0	0	-	0	-	-	-	-
C[C@@H]1CCCCO[C@@H](CN(C)C(=O)C2CCCCC2)[C@@H](C)CN([C@@H](C)CO)C(=O)c2cc(NC(=O)Nc3ccc(F)cc3)ccc2O1	-	0	0	0	-	-	-	-
COc1ccc2c3c(n(C)c2c1)[C@H](CO)N(CC1CCCC1)CC31CCN(Cc2nccs2)CC1	-	0	-	0	-	-	-	-
Cc1ccc(S(=O)(=O)N(C)C[C@@H]2Oc3ncc(/C=C/c4ccccc4)cc3C(=O)N([C@H](C)CO)C[C@@H]2C)cc1	0	0	120	0	102	0	0	54
Cc1c(NC(=O)CN(c2cccc(Br)c2)S(C)(=O)=O)cccc1[N+](=O)[O-]	0	-	-	-	-	-	-	-
C[C@H](CCC(=O)O)[C@H]1CCC2[C@@H]3CC[C@@H]4C[C@H](O)CC[C@]4(C)C3C=C[C@@]21C (stereo partly specified)	0	-	-	-	-	-	-	-
O=C(C[C@H]1CC[C@@H]2[C@H](COC[C@@H](O)CN2Cc2cccc(C(F)(F)F)c2)O1)NCc1ccc(Cl)cc1	-	0	178	0	109	0	47	56
